Values joined by “and” are separate entries in the source; they are usually repeats but may differ in a detail not shown here. Equal values may be shown once.
How the values were obtained:
[1] = (§1) Neurotoxic dose (TD50) from horizontal screen in mice; type: toxicity, organism-based; conditions: mouse, in vivo
Outline: (§2)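 Male CF-1 mice, ip dosing in 30% PEG 400 unless otherwise noted. Trained mice are placed on a 13 × 13 cm no. 4 mesh wire screen on a vertical rod, which is rotated 180°. Impairment is scored as failure to climb to the top within 1 min. TD50 comes from a dose-response at the time of peak anticonvulsant activity, with 3–4 doses and 12 mice/dose. Some entries used the rotorod instead.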

Mus musculus [2] = assay: Concentration required to prevent seizures upon intraperitoneal administration in mice in MES (maximal electroshock seizure) test.; type: functional
Outline: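 Male CF-1 mice dosed ip with compound in 30% PEG 400 (one compound in acacia). Pilot groups of 4 mice per dose tested at 0.5, 1 and 4 h for protection against maximal electroshock seizures.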

Mus musculus [3] = species on record: Mus musculus; assay: as §1; type: toxicity, organism-based; conditions: in vivo; outline: as §2
[4] = Mus musculus, ip, read-out: ED50

| SMILES | ED50 (Mus musculus [2]; [4]) [mg/kg] | other results |
| --- | --- | --- |
| CONC(NC(C)=O)C(=O)NCc1ccccc1 (stereo unspecified) | 6.2 | TD50 [1]: 46 mg/kg |
| CC(=O)NC(NC(C)=O)C(=O)NCc1ccccc1 | – | ED50 (Mus musculus [2]): <300 mg/kg and >100 mg/kg |
| CSC(NC(C)=O)C(=O)NCc1ccccc1 (stereo unspecified) | > 100 | – |
| CC[S+]([O-])C(NC(C)=O)C(=O)NCc1ccccc1 (stereo unspecified) | > 100 | – |
| CON(C)C(NC(C)=O)C(=O)NCc1ccccc1 (stereo unspecified) | 6.7 | TD50 [1]: 50.5 mg/kg |
| CC(=O)NC(O)C(=O)NCc1ccccc1 (stereo unspecified) | 80.1 | – |
| CC(=O)NC(Nc1ccccc1)C(=O)NCc1ccccc1 (stereo unspecified) | > 300 | – |
| CC(=O)NC(NNc1ccccc1)C(=O)NCc1ccccc1 (stereo unspecified) | 100 | – |
| CC(=O)NC(Oc1ccccc1)C(=O)NCc1ccccc1 (stereo unspecified) | > 100 | – |
| CCS(=O)(=O)C(NC(C)=O)C(=O)NCc1ccccc1 (stereo unspecified) | > 100 | – |
| CCOC(NC(C)=O)C(=O)NCc1ccccc1 (stereo unspecified) | 62 | TD50 [1]: > 112 mg/kg |
| CC(=O)NC(N)C(=O)NCc1ccccc1 (stereo unspecified) | 65.1 | – |
| CC(=O)NC(C(=O)NCc1ccccc1)N(C)O (stereo unspecified) | 30 | – |
| CC(=O)NC(Sc1ccccc1)C(=O)NCc1ccccc1 (stereo unspecified) | > 300 | – |
| CC(=O)NC(Nc1cc[nH]n1)C(=O)NCc1ccccc1 (stereo unspecified) | 100 | – |
| CC(=O)NC(C(=O)NCc1ccccc1)N(C)C (stereo unspecified) | 45.3 | – |
| CC(=O)NC(C(=O)NCc1ccccc1)[N+](C)(C)C.F[B-](F)(F)F (stereo unspecified) | > 100 | – |
| CC(=O)NC(NNC(=O)OCc1ccccc1)C(=O)NCc1ccccc1 (stereo unspecified) | 55.6 | – |
| CC(=O)NC(C(=O)NCc1ccccc1)c1ccco1 (stereo unspecified) | – | TD50 [1]: 40 mg/kg |
| COC(NC(C)=O)C(=O)NCc1ccccc1 (stereo unspecified) | – | TD50 (Mus musculus [3]): > 100 mg/kg and < 300 mg/kg |
| CC(=O)NC(C(=O)NCc1ccccc1)N1CCCO1 (stereo unspecified) | 31.4 | – |
| CC(=O)NC(NO)C(=O)NCc1ccccc1 (stereo unspecified) | 100 | – |
| CC(=O)NC(NC(=O)C(F)(F)F)C(=O)NCc1ccccc1 (stereo unspecified) | > 300 | – |

— ChEMBL document CHEMBL1125809, “Preparation and anticonvulsant activity of a series of functionalized alpha-heteroatom-substituted amino acids” (J Med Chem, 1991)
